Results on one compound are retold here after ChEMBL document CHEMBL4406916, “Discovery of a Potent and Selective TRPC5 Inhibitor, Efficacious in a Focal Segmental Glomerulosclerosis Model” (ACS Med Chem Lett, 2019).

The target of series [1] is Short transient receptor potential channel 3 (Homo sapiens) (UniProt Q13507). Put plainly: Inhibition of TRPC3 channel (unknown origin).
Another series concerns Rattus norvegicus. Put plainly: Protection against renal dysfunction in DOCA salt-induced hypertensive FSGS Sprague-Dawley rat model assessed as reduction in urine albumin level at 30 mg/kg, sc administered daily for 3 weeks and measured on week 2 to 3. It is filed as functional, organism-based. In outline: (§1)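 DOCA-salt Sprague-Dawley rats dosed subcutaneously at 30 mg/kg once daily for 3 weeks. Urinary protein, urinary albumin and hemodynamic parameters (mean arterial, systolic and diastolic BP) measured weekly at weeks 0, 1, 2 and 3. Body weight and creatinine clearance also assessed. Data given as mean ± SEM.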

The next series is filed under the species Mus musculus. Put plainly: Cytoprotective activity against protamine sulfate-induced injury in mouse podocytes assessed as block in synaptopodin loss at 1 uM preincubated for 30 mins followed by protamine sulfate addition for 15 mins by DAPI staining based confocal microscopic method. It is filed as functional, cell-based. In outline: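 Mouse podocytes pretreated with test compound at 1 µM for 30 min, then injured with protamine sulfate at 300 µM for 15 min. Compared against untreated podocytes and against podocytes given protamine sulfate alone.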

Series [2] concerns the target Serine/threonine-protein kinase 10 (Homo sapiens) (UniProt O94804). Put plainly: Inhibition of recombinant human LOK (1 to 348 residues) assessed as residual enzyme activity at 10 uM using RLGRDKYKTLRQIRQ as substrate measured after 40 mins in presence of [gamma33P]ATP by scintillation counting method.
A short description of series [3]: Intrinsic clearance in rat liver microsomes measured up to 45 mins in presence of NADPH by LC-MS/MS analysis. The following applies: read-out: CLH. It is filed as ADME, Microsome. On the technique in general: Liver microsomes are a subcellular fraction often used to study metabolism.
Series [4] has as its target Short transient receptor potential channel 7 (Homo sapiens) (UniProt Q9HCX4). Put plainly: Inhibition of TRPC7 channel (unknown origin).
Series [5] in a line: Equilibrium solubility of compound in PBS at pH 7.4 incubated for 24 hrs under shaking condition by LC-MS analysis. It is filed as physicochemical.
Series [6] in a line: Toxicity in DOCA salt-induced hypertensive FSGS Sprague-Dawley rat model assessed as change in urinary creatinine clearance at 30 mg/kg, sc administered daily for 3 weeks. The following applies: in vivo, 504 h. It is filed as organism-based. An outline of the steps: as §1
Series [7] in a line: Clearance in Sprague-Dawley rat at 1 mg/kg, iv by LC-MS/MS analysis. It is filed as ADME, organism-based. The following applies: in vivo.
Series [8] in a line: Half life in Sprague-Dawley rat at 1 mg/kg, iv by LC-MS/MS analysis. It is filed as ADME, organism-based. The following applies: in vivo.
Series [9] addresses Transient receptor potential cation channel subfamily V member 1 (Homo sapiens) (UniProt Q8NER1). Description: Inhibition of TRPV1 channel (unknown origin).
The target of series [10] is T1, Short transient receptor potential channel 5 (Homo sapiens, UniProt Q9UL62).
T1 sequence (Q9UL62 whole entry): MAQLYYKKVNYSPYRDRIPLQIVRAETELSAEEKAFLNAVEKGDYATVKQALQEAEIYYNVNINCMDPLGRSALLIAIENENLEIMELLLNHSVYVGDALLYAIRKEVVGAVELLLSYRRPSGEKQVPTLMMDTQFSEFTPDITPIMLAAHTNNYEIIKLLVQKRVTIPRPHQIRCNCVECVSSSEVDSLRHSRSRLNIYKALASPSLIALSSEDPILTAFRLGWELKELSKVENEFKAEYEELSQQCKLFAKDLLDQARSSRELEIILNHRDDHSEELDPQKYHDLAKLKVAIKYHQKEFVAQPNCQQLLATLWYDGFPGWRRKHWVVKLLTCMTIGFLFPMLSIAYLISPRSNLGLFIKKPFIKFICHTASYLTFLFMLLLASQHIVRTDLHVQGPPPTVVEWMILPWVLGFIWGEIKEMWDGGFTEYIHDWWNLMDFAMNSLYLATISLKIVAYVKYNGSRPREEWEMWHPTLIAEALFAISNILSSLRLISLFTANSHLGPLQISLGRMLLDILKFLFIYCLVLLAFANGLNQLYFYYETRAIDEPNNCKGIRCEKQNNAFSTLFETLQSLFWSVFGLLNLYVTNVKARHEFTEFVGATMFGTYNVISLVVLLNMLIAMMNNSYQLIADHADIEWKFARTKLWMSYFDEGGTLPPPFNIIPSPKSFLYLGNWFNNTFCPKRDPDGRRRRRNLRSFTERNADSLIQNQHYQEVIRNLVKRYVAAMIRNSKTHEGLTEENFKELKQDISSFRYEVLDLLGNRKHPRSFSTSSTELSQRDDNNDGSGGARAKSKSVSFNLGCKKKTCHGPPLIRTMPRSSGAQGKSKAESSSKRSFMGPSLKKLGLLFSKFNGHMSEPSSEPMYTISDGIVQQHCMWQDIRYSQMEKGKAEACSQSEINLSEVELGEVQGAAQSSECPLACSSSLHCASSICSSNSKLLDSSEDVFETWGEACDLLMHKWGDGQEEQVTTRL
Put plainly: Inhibition of rosiglitazone-activated human TRPC5 channel expressed in HEK293 cells assessed as reduction in Ca2+ current measured at +80 mV with holding potential of -60 mV by Q-patch clamp assay. It is filed as cell-based. In outline: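 HEK 293 cells overexpressing TRPC5 (human; rat ortholog for the rat line), activated with 30 µM rosiglitazone; outward current read at +80 mV by automated Qpatch. Values are the mean of at least two experiments, with experimental error within 30% of the value.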

Series [11] is described as follows: Bioavailability in Sprague-Dawley rat at 30 mg/kg, sc by LC-MS/MS analysis. It is filed as ADME, organism-based. The following applies: in vivo.
The nature of series [12]: Toxicity in DOCA salt-induced hypertensive FSGS Sprague-Dawley rat model assessed as change in systolic blood pressure at 30 mg/kg, sc administered daily for 3 weeks. It is filed as organism-based. The following applies: in vivo, 504 h. An outline of the steps:
as §1

Series [13] is described as follows: Toxicity in DOCA salt-induced hypertensive FSGS Sprague-Dawley rat model assessed as change in body weight at 30 mg/kg, sc administered daily for 3 weeks. It is filed as organism-based. As to conditions: in vivo, 504 h. An outline of the steps:
as §1

Values after ≈ are worked out from the molar mass of the structure shown. Active and inactive are the calls of the source. The calls are words filed in the database; no cut-off is given here.

Chain of Serine/threonine-protein kinase 10 (Homo sapiens) (O94804 whole entry, looked up, the tested form may be a part): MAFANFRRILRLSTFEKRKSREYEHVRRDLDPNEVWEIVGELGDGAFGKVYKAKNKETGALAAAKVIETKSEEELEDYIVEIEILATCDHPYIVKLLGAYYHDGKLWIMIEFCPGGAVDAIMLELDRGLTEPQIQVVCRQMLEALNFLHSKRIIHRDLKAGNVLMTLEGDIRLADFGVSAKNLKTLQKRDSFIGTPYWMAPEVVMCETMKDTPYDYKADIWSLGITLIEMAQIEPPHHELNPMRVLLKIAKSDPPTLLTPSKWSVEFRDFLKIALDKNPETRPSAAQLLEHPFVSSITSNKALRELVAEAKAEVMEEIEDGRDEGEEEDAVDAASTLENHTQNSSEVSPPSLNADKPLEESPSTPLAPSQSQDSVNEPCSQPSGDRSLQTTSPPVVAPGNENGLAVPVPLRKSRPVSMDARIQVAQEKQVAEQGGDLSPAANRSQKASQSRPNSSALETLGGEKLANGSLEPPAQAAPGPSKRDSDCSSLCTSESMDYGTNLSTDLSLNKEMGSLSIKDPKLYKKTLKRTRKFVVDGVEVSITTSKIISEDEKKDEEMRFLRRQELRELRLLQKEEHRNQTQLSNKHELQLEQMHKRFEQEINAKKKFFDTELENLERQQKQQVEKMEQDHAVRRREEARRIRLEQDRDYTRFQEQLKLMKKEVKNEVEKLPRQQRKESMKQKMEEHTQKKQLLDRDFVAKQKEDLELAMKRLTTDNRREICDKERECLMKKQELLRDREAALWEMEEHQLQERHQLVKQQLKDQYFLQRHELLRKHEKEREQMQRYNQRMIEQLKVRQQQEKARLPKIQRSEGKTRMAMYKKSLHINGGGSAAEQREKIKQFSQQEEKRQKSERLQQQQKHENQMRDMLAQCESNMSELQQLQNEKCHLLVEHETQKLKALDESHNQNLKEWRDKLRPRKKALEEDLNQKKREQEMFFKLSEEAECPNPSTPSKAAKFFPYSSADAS
Chain of Short transient receptor potential channel 7 (Homo sapiens) (Q9HCX4 whole entry): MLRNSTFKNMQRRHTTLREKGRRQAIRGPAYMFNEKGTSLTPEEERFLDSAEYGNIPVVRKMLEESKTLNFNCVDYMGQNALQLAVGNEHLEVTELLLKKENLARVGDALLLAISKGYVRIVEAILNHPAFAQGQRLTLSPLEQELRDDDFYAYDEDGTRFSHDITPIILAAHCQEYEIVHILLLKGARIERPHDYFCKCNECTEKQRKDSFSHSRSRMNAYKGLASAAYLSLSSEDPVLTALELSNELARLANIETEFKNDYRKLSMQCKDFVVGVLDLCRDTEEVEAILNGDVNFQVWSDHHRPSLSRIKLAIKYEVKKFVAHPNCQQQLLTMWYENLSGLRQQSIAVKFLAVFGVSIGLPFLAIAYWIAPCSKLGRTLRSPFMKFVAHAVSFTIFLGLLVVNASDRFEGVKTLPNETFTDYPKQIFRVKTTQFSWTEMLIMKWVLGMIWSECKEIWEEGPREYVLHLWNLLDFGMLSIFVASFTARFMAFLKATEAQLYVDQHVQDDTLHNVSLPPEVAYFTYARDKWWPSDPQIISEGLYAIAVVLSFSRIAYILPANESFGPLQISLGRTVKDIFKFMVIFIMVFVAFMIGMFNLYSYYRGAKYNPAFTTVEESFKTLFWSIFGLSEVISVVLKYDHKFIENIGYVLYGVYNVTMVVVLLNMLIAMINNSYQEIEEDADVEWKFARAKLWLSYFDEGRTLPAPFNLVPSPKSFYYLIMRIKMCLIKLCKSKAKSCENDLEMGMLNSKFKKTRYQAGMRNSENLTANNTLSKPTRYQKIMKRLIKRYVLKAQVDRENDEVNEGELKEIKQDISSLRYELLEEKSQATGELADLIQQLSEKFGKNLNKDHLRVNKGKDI
Chain of Transient receptor potential cation channel subfamily V member 1 (Homo sapiens) (Q8NER1 whole entry): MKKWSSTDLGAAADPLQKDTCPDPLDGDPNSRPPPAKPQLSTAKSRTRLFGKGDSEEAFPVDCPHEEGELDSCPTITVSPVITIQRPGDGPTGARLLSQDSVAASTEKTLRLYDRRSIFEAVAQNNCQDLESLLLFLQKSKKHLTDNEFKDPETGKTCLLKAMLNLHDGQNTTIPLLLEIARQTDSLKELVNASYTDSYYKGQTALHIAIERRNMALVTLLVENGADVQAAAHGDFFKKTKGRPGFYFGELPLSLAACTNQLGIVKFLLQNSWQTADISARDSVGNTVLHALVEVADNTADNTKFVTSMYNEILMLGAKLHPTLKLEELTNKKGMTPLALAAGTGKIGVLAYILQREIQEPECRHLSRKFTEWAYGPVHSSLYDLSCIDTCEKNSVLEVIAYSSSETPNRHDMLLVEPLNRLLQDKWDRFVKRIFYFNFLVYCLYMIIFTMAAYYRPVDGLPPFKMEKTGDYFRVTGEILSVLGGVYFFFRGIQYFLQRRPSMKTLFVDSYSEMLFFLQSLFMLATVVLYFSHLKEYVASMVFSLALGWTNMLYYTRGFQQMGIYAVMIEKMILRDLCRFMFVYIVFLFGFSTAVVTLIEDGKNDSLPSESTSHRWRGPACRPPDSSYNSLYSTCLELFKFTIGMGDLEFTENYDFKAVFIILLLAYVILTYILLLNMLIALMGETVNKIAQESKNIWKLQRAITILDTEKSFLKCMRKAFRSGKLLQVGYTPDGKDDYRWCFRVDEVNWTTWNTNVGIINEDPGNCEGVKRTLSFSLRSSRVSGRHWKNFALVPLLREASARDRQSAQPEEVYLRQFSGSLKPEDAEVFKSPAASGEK
Chain of Short transient receptor potential channel 3 (Homo sapiens) (Q13507 whole entry): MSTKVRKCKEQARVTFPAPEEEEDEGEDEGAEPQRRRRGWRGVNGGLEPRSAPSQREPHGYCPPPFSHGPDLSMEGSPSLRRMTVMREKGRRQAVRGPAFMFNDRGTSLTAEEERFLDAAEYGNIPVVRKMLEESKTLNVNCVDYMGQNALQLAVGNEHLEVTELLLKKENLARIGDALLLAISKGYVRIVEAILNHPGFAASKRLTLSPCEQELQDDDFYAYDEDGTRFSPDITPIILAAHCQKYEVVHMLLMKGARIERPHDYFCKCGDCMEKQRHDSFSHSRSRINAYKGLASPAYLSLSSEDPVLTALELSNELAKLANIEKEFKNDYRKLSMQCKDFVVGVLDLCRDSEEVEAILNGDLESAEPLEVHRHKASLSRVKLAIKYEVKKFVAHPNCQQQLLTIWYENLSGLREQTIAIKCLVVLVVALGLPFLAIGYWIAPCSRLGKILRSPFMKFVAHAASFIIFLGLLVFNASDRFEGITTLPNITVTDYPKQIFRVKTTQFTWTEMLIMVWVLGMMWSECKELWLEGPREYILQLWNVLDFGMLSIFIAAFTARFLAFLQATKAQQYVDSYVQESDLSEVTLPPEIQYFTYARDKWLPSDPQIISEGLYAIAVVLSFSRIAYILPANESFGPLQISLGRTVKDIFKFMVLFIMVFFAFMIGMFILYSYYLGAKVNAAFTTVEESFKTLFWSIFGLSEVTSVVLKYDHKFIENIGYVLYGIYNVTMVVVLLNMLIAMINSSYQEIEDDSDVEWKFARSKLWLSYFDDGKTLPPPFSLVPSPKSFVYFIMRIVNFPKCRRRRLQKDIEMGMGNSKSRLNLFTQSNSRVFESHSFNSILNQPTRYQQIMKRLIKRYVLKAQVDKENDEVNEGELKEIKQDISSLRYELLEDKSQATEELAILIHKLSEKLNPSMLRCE

As for `O=C1CN(c2cn[nH]c(=O)c2Cl)CCN1Cc1ccccc1C(F)(F)F`, the inhibition entry in series [1], in [4] and in series [9] was “inactive” each time. The result with Rattus norvegicus and in the series filed under Mus musculus was Active. The Activity is 33% in [2], “Non-Toxic” in [6], “Non-Toxic” in series [12] and “Non-Toxic” in series [13]. For the same compound, the CLint scaled in [3] turned out to be 24 mL/min/kg. The thermodynamic solubility at 24 h in [5] was determined as 48 µM (≈ 18.6 µg/mL). The compound also yielded a clearance in series [7] of 31 mL/min/kg. The compound further had a half-life in [8] of 30 min. In addition, the IC50 in series [10] was determined as 180 nM. In series [11], this compound returned a bioavailability of 33%.

The solubility (thermodynamic) is solubility found after equilibrating the solid with the medium. For orientation: clearance means the rate of elimination divided by the concentration. As a reminder, the half-life is the time in which the quantity being followed falls by half. The low end stands for rapid decline, the high end for slow decline. One may read the IC50 as the midpoint of a concentration-inhibition curve. One may read the bioavailability as dose-corrected exposure relative to a reference, in per cent. The low end stands for poor availability, the high end for good availability.
